Measurements of several laboratories.
Lines come from different studies, so protocols differ.
BRAF: Serine/threonine-protein kinase B-raf (BRAF, Homo sapiens, UniProt P15056)
BRAF V600E: Serine/threonine-protein kinase B-raf (BRAF, Homo sapiens, UniProt P15056, V600E)

| SMILES | target | assay | conditions | inhibition |
| --- | --- | --- | --- | --- |
| C=CC(=O)Nc1cc(Nc2nccc(Nc3cc(Cl)c(F)cc3C(C)(C)O)n2)c(OC)cc1N1CC[C@@H](N(C)C)C1 | BRAF | enzyme activity, inhibitor | 1 µM | 4% |
| Cn1cncc1C1=CN(c2ncnc3[nH]cnc23)CCS1 | BRAF | enzyme activity, inhibitor, radiometric | 2 µM | 35.1% |
| CN(C)C1CCN(CC#Cc2nn(C3CCCC3)c3nc(NCc4ccccc4)ncc23)C1 (stereo not drawn) | BRAF | enzyme activity, inhibitor, FRET | 1 µM | 1% |
| Cc1ccc(N=Nc2sc(NN=C(CS(=O)(=O)c3ccccc3)c3ccc(C)cc3)nc2C)cc1 | BRAF V600E | enzyme activity, inhibitor, ATP luminescence | 10 µM | 87% |
| CS(=O)(=O)Nc1cccc(-c2csc(NC(=O)CSc3nc4nccnc4c(=O)n3CCc3ccccc3)n2)c1 | BRAF | enzyme activity, inhibitor | 10 µM | 1% |
| COc1cc(-c2cc(-c3ccc(N4CCNCC4)cc3)cnc2N)cc(OC)c1OC | BRAF V600E | enzyme activity, inhibitor | 1 µM | 18% |
| Cc1ccc(C(CS(=O)(=O)c2ccccc2)=NNC(N)=S)cc1 | BRAF V600E | enzyme activity, inhibitor, ATP luminescence | 10 nM | 31% |
| O=C(CSc1nc2nccnc2c(=O)n1CCc1ccccc1)Nc1nccs1 | BRAF V600E | enzyme activity, inhibitor | 10 µM | -2% |
| COc1ccc(-c2csc(NN=C(CS(=O)(=O)c3ccccc3)c3ccc(F)cc3)n2)cc1 | BRAF V600E | enzyme activity, inhibitor, ATP luminescence | 10 nM | 25% |
| COc1cc2ncnc(Nc3ccc(Oc4ccccc4)c(C)c3C)c2cc1OC | BRAF | enzyme activity, inhibitor | 1 µM | 11% |
| Cc1ccc(C(CS(=O)(=O)c2ccccc2)=NNC2=NC(=O)C(=NNc3ccccc3)S2)cc1 | BRAF V600E | enzyme activity, inhibitor, ATP luminescence | 0.1 µM | 54% |
| CCOc1cc(-c2nncn2C)ccc1Nc1ncc2cc(C)nc(NCC(C)(C)C)c2n1 | BRAF | cell-free assay, TR-FRET | 1 µM | ≤ 15% |
